For 6 molecules, Ki, IC50 and Ratio results are on record in ChEMBL document CHEMBL1136016, “Synthesis, biological activity, and molecular modeling investigation of new pyrazolo[4,3-e]-1,2,4-triazolo[1,5-c]pyrimidine derivatives as human A(3) adenosine receptor antagonists” (J Med Chem, 2002).

For experiment [1], the target named is T1, Adenosine receptor A1 (Homo sapiens, UniProt P30542).
T1 sequence (P30542 whole entry): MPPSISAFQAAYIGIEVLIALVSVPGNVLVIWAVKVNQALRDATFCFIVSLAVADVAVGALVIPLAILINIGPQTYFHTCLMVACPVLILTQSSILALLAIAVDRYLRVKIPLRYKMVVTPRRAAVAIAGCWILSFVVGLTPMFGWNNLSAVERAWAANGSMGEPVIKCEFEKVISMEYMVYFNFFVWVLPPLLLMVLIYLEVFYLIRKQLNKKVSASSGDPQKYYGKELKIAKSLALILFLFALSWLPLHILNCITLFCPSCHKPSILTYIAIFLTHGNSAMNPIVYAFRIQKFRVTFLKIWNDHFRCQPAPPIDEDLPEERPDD
In words: Displacement of [3H]DPCPX from human Adenosine A1 receptor expressed in CHO cells; range 512-698. Format: cell-based. In outline: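 Competition binding on membranes of CHO cells stably expressing human A1 receptor, resuspended in 50 mM Tris HCl pH 7.4. Incubation 120 min at 25 °C with 1 nM [3H]DPCPX, 50 µg protein per assay and at least six to eight test concentrations. CHA defined nonspecific binding. Bound ligand separated on glass-fibre filters and counted; n = 3-6.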

The target in experiment [2] is T2, Adenosine receptor A2a (Homo sapiens, UniProt P29274). In words: Displacement of [3H]SCH-58261 from human Adenosine A2A receptor expressed in HEK293 cells; range 83-120. Format: cell-based.
Experiment [3] deals with T3, Adenosine receptor A3 (Homo sapiens, UniProt P0DMS8).
T3 sequence (P0DMS8 whole entry): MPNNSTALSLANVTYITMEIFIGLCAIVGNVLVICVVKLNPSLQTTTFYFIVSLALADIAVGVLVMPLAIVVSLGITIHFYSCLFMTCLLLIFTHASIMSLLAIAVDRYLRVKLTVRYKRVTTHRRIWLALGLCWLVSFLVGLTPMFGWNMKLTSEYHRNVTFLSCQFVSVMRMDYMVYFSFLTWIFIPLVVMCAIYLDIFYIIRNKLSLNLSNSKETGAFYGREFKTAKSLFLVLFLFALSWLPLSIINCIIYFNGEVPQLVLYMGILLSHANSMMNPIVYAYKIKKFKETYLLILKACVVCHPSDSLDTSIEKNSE
In words: Inhibition of IB-MECA agonist-mediated cAMP production in CHO cell membranes expressing human Adenosine A3 receptor; range 2.7-6.6. Format: functional, cell-based. In outline: (§1)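 Human A3-CHO membranes (in 50 mM Tris HCl, 10 mM MgCl2, 1 mM EDTA, pH 7.4) were preincubated for 10 min at 37 °C with 5 µM GTP, 0.5 mM Ro 20-1724 and 2.0 IU/mL adenosine deaminase. IB-MECA (100 nM) or antagonist was then added with 1 mM ATP and forskolin for 10 min. The reaction was stopped by 2 min boiling. cAMP was measured by [3H]cAMP competitive protein binding using beef adrenal binding protein, 150 min at 4 °C.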
(In general: cAMP levels reflect the balance of adenylyl cyclase and phosphodiesterase activity.)

Experiment [4] has as its target T3, Adenosine receptor A3. In words: Displacement of [3H]MRE3008-F20 from human Adenosine A3 receptor expressed in HEK cells; range 0.39-0.54. Format: cell-based, HEK293. On the technique in general: Displacement assays read how much labelled ligand stays bound in the presence of the test substance.
Experiment [5] addresses Adenosine receptors; A2b & A3 (Homo sapiens) (UniProt P29275+P0DMS8). The experiment can be described thus: Selectivity ratio (h2B/hA3). It counts as protein assay.
Experiment [6] concerns the target Adenosine receptors; A1 & A3 (Homo sapiens) (UniProt P30542+P0DMS8). In words: Selectivity ratio (hA1/hA3). Format: protein assay.
For experiment [7], the target named is T4, Adenosine receptor A2b (Homo sapiens, UniProt P29275).
T4 sequence (P29275 whole entry): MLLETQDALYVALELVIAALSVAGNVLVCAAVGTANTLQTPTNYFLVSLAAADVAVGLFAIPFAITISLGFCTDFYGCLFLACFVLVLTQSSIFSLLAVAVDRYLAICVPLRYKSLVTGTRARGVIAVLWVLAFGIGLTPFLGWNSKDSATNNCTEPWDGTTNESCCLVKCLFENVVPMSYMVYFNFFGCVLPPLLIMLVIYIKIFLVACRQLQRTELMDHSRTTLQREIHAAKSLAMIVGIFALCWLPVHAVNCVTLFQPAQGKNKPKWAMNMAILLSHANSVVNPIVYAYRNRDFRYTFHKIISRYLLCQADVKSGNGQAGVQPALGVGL
The experiment can be described thus: Displacement of [3H]DPCPX from human Adenosine A2B receptor expressed in HEK293 cells; range 152-216. Format: cell-based. In outline:
(§2)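 Competition binding on membranes of HEK-293 cells carrying recombinant human A2B receptor. Incubation 60 min at 25 °C in 50 mM Tris HCl pH 7.4 with 10 mM MgCl2, 1 mM EDTA, 0.1 mM benzamidine and 2 IU/mL adenosine deaminase. Radioligand 40 nM [3H]DPCPX, at least six to eight test concentrations. NECA defined nonspecific binding. Bound ligand separated on glass-fibre filters and counted; n = 3-6.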

Experiment [8] concerns the target T1, Adenosine receptor A1. In words: Displacement of [3H]DPCPX from human Adenosine A1 receptor expressed in CHO cells. Format: cell-based. In outline:
(§3)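 Human recombinant A1 receptor in CHO cell membranes, resuspended in 50 mM Tris HCl pH 7.4. Displacement run 120 min at 25 °C with 1 nM [3H]DPCPX, 50 µg protein per assay, and at least six to eight test concentrations. Nonspecific binding defined with CHA. Bound and free separated on glass-fiber filters; filter radioactivity counted. n = 3-6.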

The target in experiment [9] is T4, Adenosine receptor A2b. The experiment can be described thus: Displacement of [3H]DPCPX binding at human Adenosine A2B receptor expressed in HEK293 cells. It counts as cell-based. In outline: (§4)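 Membranes from HEK-293 cells with human recombinant A2B receptor. Incubation 60 min at 25 °C in 50 mM Tris HCl, 10 mM MgCl2, 1 mM EDTA, 0.1 mM benzamidine, pH 7.4, with 2 IU/mL adenosine deaminase and 40 nM [3H]DPCPX. At least six to eight test concentrations. Nonspecific binding defined with NECA. n = 3-6.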

For experiment [10], the target named is T2, Adenosine receptor A2a. In words: Displacement of [3H]SCH-58261 from human Adenosine A2A receptor expressed in HEK293 cells; range 240-388. It counts as cell-based.
Experiment [11] addresses T3, Adenosine receptor A3. The experiment can be described thus: biochemical.
Experiment [12] deals with T3, Adenosine receptor A3. The experiment can be described thus: Displacement of [3H]MRE3008-F20 from human Adenosine A3 receptor expressed in HEK cells; range 0.10-0.18. Format: cell-based, HEK293.
For experiment [13], the target named is T2, Adenosine receptor A2a. The experiment can be described thus: Displacement of [3H]SCH-58261 from human Adenosine A2A receptor expressed in HEK293 cells; range 40-96. It counts as cell-based.
The target in experiment [14] is T4, Adenosine receptor A2b. In words: Displacement of [3H]-DPCPX from human Adenosine A2B receptor expressed in HEK293 cells; range 206-282. Format: cell-based. In outline: as §2
The target in experiment [15] is T3, Adenosine receptor A3. In words: Inhibition of IB-MECA agonist-mediated cAMP production in CHO cell membranes expressing human Adenosine A3 receptor; range 5.5-10.9. It counts as functional, cell-based. In outline:
as §1

The target in experiment [16] is T3, Adenosine receptor A3. The experiment can be described thus: Displacement of [3H]MRE3008-F20 from human Adenosine A3 receptor expressed in HEK cells; range 0.71-0.91. It counts as cell-based, HEK293.
The target of experiment [17] is T2, Adenosine receptor A2a. The experiment can be described thus: Displacement of [3H]SCH-58261 from human Adenosine A2A receptor expressed in HEK293 cells; range 140-186. It counts as cell-based.
In experiment [18] the target is T4, Adenosine receptor A2b. The experiment can be described thus: Displacement of [3H]DPCPX from human Adenosine A2B receptor expressed in HEK293 cells; range 213-296. It counts as cell-based. In outline:
as §2

In experiment [19] the target is T1, Adenosine receptor A1. The experiment can be described thus: Displacement of [3H]DPCPX from human Adenosine A1 receptor expressed in CHO cells; range 406-616. Format: cell-based.
For experiment [20], the target named is T1, Adenosine receptor A1. In words: Displacement of [3H]DPCPX from human Adenosine A1 receptor expressed in CHO cells; range 509-712. Format: cell-based. In outline: as §3
The target in experiment [21] is T3, Adenosine receptor A3. The experiment can be described thus: Displacement of [3H]MRE3008-F20 binding at human Adenosine A3 receptor expressed in HEK cells; range 0.77-0.97. It counts as cell-based, HEK293.
In experiment [22] the target is T2, Adenosine receptor A2a. In words: Displacement of [3H]SCH-58261 from human Adenosine A2A receptor expressed in HEK293 cells; range 48-78. Format: cell-based.
For experiment [23], the target named is T4, Adenosine receptor A2b. The experiment can be described thus: Displacement of [3H]DPCPX from human Adenosine A2B receptor expressed in HEK293 cells; range 211-287. Format: cell-based. In outline:
as §4

Experiment [24] has as its target T4, Adenosine receptor A2b. The experiment can be described thus: Displacement of [3H]DPCPX from human Adenosine A2B receptor expressed in HEK293 cells; range 65-94. It counts as cell-based. In outline: as §2
For experiment [25], the target named is T1, Adenosine receptor A1. The experiment can be described thus: Displacement of [3H]DPCPX from human Adenosine A1 receptor expressed in CHO cells; range 245-319. It counts as cell-based.
Experiment [26] addresses T3, Adenosine receptor A3. The experiment can be described thus: Displacement of [3H]MRE3008-F20 binding at human Adenosine A3 receptor expressed in HEK cells; range 0.76-0.98. Format: cell-based, HEK293.

T2 sequence (P29274 whole entry): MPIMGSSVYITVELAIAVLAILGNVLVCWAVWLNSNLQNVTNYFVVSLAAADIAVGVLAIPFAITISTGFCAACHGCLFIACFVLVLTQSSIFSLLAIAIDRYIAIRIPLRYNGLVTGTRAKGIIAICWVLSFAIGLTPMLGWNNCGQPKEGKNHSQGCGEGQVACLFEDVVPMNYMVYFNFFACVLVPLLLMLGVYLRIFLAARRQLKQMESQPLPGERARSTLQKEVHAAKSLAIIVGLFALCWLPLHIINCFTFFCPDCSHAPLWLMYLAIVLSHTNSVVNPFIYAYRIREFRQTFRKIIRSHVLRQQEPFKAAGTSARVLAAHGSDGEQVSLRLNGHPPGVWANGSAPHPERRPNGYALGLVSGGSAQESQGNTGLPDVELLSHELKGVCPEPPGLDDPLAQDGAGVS

What is called Ki is the equilibrium dissociation constant of an inhibitor or competing ligand from its target. Higher therefore signals a looser hold on the target. The IC50 is the point on the concentration scale where inhibition reaches its midpoint. A higher IC50 goes with lower potency. Consider `Cn1cc2c(nc(NC(=O)Nc3ccc(Br)cc3)n3nc(-c4ccco4)nc23)n1`, for which the Ki is 600 nM on Adenosine receptor A1 [1], 100 nM on Adenosine receptor A2a [2], 0.46 nM on Adenosine receptor A3 [4] and 181 nM on Adenosine receptor A2b [7]. At Adenosine receptor A3 [3], this molecule registered an IC50 of 4.2 nM. In addition, the Ratio is 393 in [5] and 1300 in [6].
As to `CCCn1cc2c(nc(NC(=O)Nc3ccc(S(=O)(=O)O)cc3)n3nc(-c4ccco4)nc23)n1`, the Ki was over 10000 nM at Adenosine receptor A1 [8], over 10000 nM at Adenosine receptor A2b [9], 305 nM at Adenosine receptor A2a [10] and 30 nM at Adenosine receptor A3 [11]. The Ratio in [5] and in [6] was over 333 in each case.
In the case of `CCCn1cc2c(nc(NC(=O)Nc3ccccc3)n3nc(-c4ccco4)nc23)n1`, the figures for the Ki on Adenosine receptor A3 [12], at Adenosine receptor A2a [13] and on Adenosine receptor A2b [14] were 0.15 nM, 62 nM and 241 nM, respectively. Besides, the Ratio in experiment [5] turned out to be 1610; in experiment [6], 1170.
On to `COc1cccc(NC(=O)Nc2nc3nn(C)cc3c3nc(-c4ccco4)nn23)c1`, for which the IC50 at Adenosine receptor A3 [15] came to 7.8 nM. The Ki is 0.8 nM on Adenosine receptor A3 [16], 160 nM on Adenosine receptor A2a [17], 251 nM at Adenosine receptor A2b [18] and 500 nM at Adenosine receptor A1 [19]. Besides, the results for the Ratio in experiment [5] and in experiment [6] were 313 and 625, respectively.
For `CCn1cc2c(nc(NC(=O)Nc3ccc(F)cc3)n3nc(-c4ccco4)nc23)n1`, the inhibition constant (Ki) on Adenosine receptor A1 [20] was found to be 602 nM; on Adenosine receptor A3 [21], 0.86 nM; at Adenosine receptor A2a [22], 60 nM; at Adenosine receptor A2b [23] it was 246 nM. The values for the Ratio in [5] and in [6] were 286 and 700, respectively.
As to `CCCCn1cc2c(nc(NC(=O)Nc3ccccc3Cl)n3nc(-c4ccco4)nc23)n1`, the Ki at Adenosine receptor A2b [24] was 78 nM; at Adenosine receptor A2a [2], 100 nM; on Adenosine receptor A1 [25], 280 nM; at Adenosine receptor A3 [26] it was 0.86 nM. In addition, the Ratio was determined as 91 in experiment [5] and 326 in experiment [6].
